# Data reported in paper PMC3947313 (Journal of neurochemistry, 2013).
# Numbering of substitutions follows the chain as printed. Names and notes keep the numbering of the source.
# B1: STEP: purified striatal-enriched protein tyrosine phosphatase (human PTPN5), wild type (protein, UniProt P54829 1-565, looked up)
# Tyrosine-protein phosphatase …: MNYEGARSERENHAADDSEGGALDMCCSERLPGLPQPIVMEALDEAEGLQDSQREMPPPPPPSPPSDPAQKPPPRGAGSHSLTVRSSLCLFAASQFLLACGVLWFSGYGHIWSQNATNLVSSLLTLLKQLEPTAWLDSGTWGVPSLLLVFLSVGLVLVTTLVWHLLRTPPEPPTPLPPEDRRQSVSRQPSFTYSEWMEEKIEDDFLDLDPVPETPVFDCVMDIKPEADPTSLTVKSMGLQERRGSNVSLTLDMCTPGCNEEGFGYLMSPREESAREYLLSASRVLQAEELHEKALDPFLLQAEFFEIPMNFVDPKEYDIPGLVRKNRYKTILPNPHSRVCLTSPDPDDPLSSYINANYIRGYGGEEKVYIATQGPIVSTVADFWRMVWQEHTPIIVMITNIEEMNEKCTEYWPEEQVAYDGVEITVQKVIHTEDYRLRLISLKSGTEERGLKHYWFTSWPDQKTPDRAPPLLHLVREVEEAAQQEGPHCAPIIVHCSAGIGRTGCFIATSICCQQLRQEGVVDILKTTCQLRQDRGGMIQTCEQYQFVHHVMSLYEKQLSHQSPE
# B2: R242A: STEP KIM mutant R242A (protein, UniProt P54829 1-565, looked up, variant R242A)
# Tyrosine-protein phosphatase …: B1 Tyrosine-protein phosphatase … with R242A
# B3: R243A: STEP KIM mutant R243A (protein, UniProt P54829 1-565, looked up, variant R243A)
# Tyrosine-protein phosphatase …: B1 Tyrosine-protein phosphatase … with R243A
# B4: L249A: STEP KIM mutant L249A (protein, UniProt P54829 1-565, looked up, variant L249A)
# Tyrosine-protein phosphatase …: B1 Tyrosine-protein phosphatase … with L249A
# B5: L251A: STEP KIM mutant L251A (protein, UniProt P54829 1-565, looked up, variant L251A)
# Tyrosine-protein phosphatase …: B1 Tyrosine-protein phosphatase … with L251A
# B6: S245E: S245E STEP phosphorylation mimic mutation (protein, UniProt P54829 1-565, looked up, variant S245E)
# Tyrosine-protein phosphatase …: B1 Tyrosine-protein phosphatase … with S245E
# B7: K329A: STEP pY-binding loop mutant K329A (protein, UniProt P54829 1-565, looked up, variant K329A)
# Tyrosine-protein phosphatase …: B1 Tyrosine-protein phosphatase … with K329A
# B8: T330D: STEP pY-binding loop mutant T330D (protein, UniProt P54829 1-565, looked up, variant T330D)
# Tyrosine-protein phosphatase …: B1 Tyrosine-protein phosphatase … with T330D
# B9: T330A: STEP pY-binding loop mutant T330A (protein, UniProt P54829 1-565, looked up, variant T330A)
# Tyrosine-protein phosphatase …: B1 Tyrosine-protein phosphatase … with T330A
# B10: Q462H: STEP WPD-loop mutant Q462H (protein, UniProt P54829 1-565, looked up, variant Q462H)
# Tyrosine-protein phosphatase …: B1 Tyrosine-protein phosphatase … with Q462H
# B11: Q462F: STEP WPD-loop mutant Q462F (protein, UniProt P54829 1-565, looked up, variant Q462F)
# Tyrosine-protein phosphatase …: B1 Tyrosine-protein phosphatase … with Q462F
# B12: K463Q: STEP WPD-loop mutant K463Q (protein, UniProt P54829 1-565, looked up, variant K463Q)
# Tyrosine-protein phosphatase …: B1 Tyrosine-protein phosphatase … with K463Q
# B13: E543: STEP Q-loop mutant, conserved E543 mutated to arginine (protein, UniProt P54829 1-565, looked up, variant E543R)
# Tyrosine-protein phosphatase …: B1 Tyrosine-protein phosphatase … with E543R
# B14: T541A: STEP Q-loop mutant T541A (protein, UniProt P54829 1-565, looked up, variant T541A)
# Tyrosine-protein phosphatase …: B1 Tyrosine-protein phosphatase … with T541A
# B15: F311A: STEP second-site loop mutant F311A (protein, UniProt P54829 1-565, looked up, variant F311A)
# Tyrosine-protein phosphatase …: B1 Tyrosine-protein phosphatase … with F311A
# B16: STEP (R242 and R243): STEP with combined mutation of R242 and R243 to alanine (protein, UniProt P54829 1-565, looked up, variant R242A R243A)
# Tyrosine-protein phosphatase …: B1 Tyrosine-protein phosphatase … with R242A, R243A
# How the values were obtained:
# [1] = molecular target: double phospho-peptide containing pT202pY204 derived from the ERK activation loop
# [2] = molecular target: double-phosphorylated ERK2-pT202pY204 protein (UniProt P28482)
# [3] = molecular target: double phospho-peptide containing pT202pY204 derived from the ERK activation loop; remark: listed apart in the source
# [4] = molecular target: double-phosphorylated ERK2-pT202pY204 protein (UniProt P28482); remark: listed apart in the source
# ERK2-pT202pY204 = test: Enzyme-coupled; format: biochemical; conditions: for decrease of kcat/Km (activity) toward phospho-ERK protein: STEP variant compared to wild-type STEP; for effect of mutation on activity toward phospho-ERK protein (in words): compared to the respective wild-type phosphatase
# How it was run: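 Phospho-ERK2 protein was prepared using ERK2 and MEK1 expression plasmids. Initial rates were fitted to Michaelis-Menten for Km and kcat. At substrate << Km, kcat/Km came from first-order progress-curve fitting. Values are mean ± standard error.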
# [5] = Activity of STEP variants toward pNPP; format: biochemical; conditions: for effect of mutation on activity toward pNPP (in words): compared to wild-type STEP, 37°C, pH 6.0
# How it was run: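 Phosphatase variants hydrolysed pNPP at 37°C in 50 mM succinic buffer (pH 6.0) with 1 mM EDTA, 2 mM DTT and ionic strength adjusted to 0.15 M with NaCl. Reactions were stopped with 1 M NaOH and read at 405 nm. Kinetic parameters came from Michaelis-Menten fits, reported as mean ± standard error.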
# [6] = tested on: ERK pT202pY204 phospho-peptide; format: biochemical; conditions: for effect of mutation on activity toward phospho-ERK peptide (in words) / effect of mutation on Km for the phospho-ERK-peptide (in words): compared to wild-type STEP; for decrease of activity toward phospho-ERK peptide: STEP mutant compared to wild-type STEP, 37°C, pH 6.0
# How it was run: (§1)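 Synthetic, HPLC-purified Tyr(P)-containing peptides were dephosphorylated at 37°C in 50 mM succinic buffer (pH 6.0), 1 mM EDTA and 2 mM DTT, ionic strength 0.15 M (NaCl). Released phosphate was measured with BIOMOL Green at 620 nm. Hydrolysis was also followed continuously by tyrosine fluorescence (excitation 280 nm, emission 305 nm). Michaelis-Menten fits gave kinetic parameters (mean ± standard error).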
# [7] = tested on: p38-derived phospho-peptide; test: Activity of STEP variants toward the p38-derived phospho-peptide; format: biochemical; conditions: STEP mutant compared to wild-type STEP
# How it was run: as §1
molecule,measurement,setting,value
STEP F311A (from UniProt P54829 1-565) (enzyme),"activity toward the ERK phospho-peptide, decrease against wild-type STEP",[1],2 fold
STEP K463Q (from UniProt P54829 1-565) (enzyme),"activity toward the phospho-ERK protein, decrease against wild-type STEP",[2],> 4 fold
same,"activity toward the phospho-ERK peptide, decrease against wild-type STEP",[3],> 4 fold
HePTP S23E (from UniProt P35236 1-360) (enzyme),"activity toward phospho-ERK, decrease against wild-type HePTP",[4],3 fold
B1,kcat of ERK-pT202pY204 dephosphorylation,"ERK2-pT202pY204; pH 7.0, 25°C, initial rates fitted to Michaelis-Menten, OD360",0.78 s^−1
B2,decrease of kcat/Km (activity) toward phospho-ERK protein,"ERK2-pT202pY204; pH 7.0, 25°C",4 fold
B3,decrease of kcat/Km (activity) toward phospho-ERK protein,"ERK2-pT202pY204; pH 7.0, 25°C",6 fold
B4,decrease of kcat/Km (activity) toward phospho-ERK protein,"ERK2-pT202pY204; pH 7.0, 25°C",2.5 fold
B5,decrease of kcat/Km (activity) toward phospho-ERK protein,"ERK2-pT202pY204; pH 7.0, 25°C",7 fold
B6,decrease of kcat/Km (activity) toward phospho-ERK protein,"ERK2-pT202pY204; pH 7.0, 25°C",50 fold
same,effect of mutation on activity toward pNPP (in words),[5],did not affect
same,effect of mutation on activity toward phospho-ERK peptide (in words),[6],did not affect
B7,effect of mutation on activity toward phospho-ERK protein (in words),ERK2-pT202pY204,did not affect
same,effect of mutation on activity toward pNPP (in words),[5],weakly
same,effect of mutation on activity toward phospho-ERK peptide (in words),[6],weakly
B8,increase of kcat/Km toward phospho-ERK protein,ERK2-pT202pY204; STEP mutant compared to wild-type STEP,1.3 fold
same,effect of mutation on activity toward pNPP (in words),[5],did not affect
same,increase of activity toward p38-derived phospho-peptide,[7],2–3 fold
B9,effect of mutation on activity toward pNPP (in words),[5],did not affect
same,effect of mutation on activity toward phospho-ERK peptide (in words),[6],did not affect
B10,effect of mutation on activity toward phospho-ERK protein (in words),ERK2-pT202pY204,increase
same,effect of mutation on Km for the phospho-ERK-peptide (in words),[6],significantly lower
B11,effect of mutation on activity toward phospho-ERK protein (in words),ERK2-pT202pY204,increase
same,effect of mutation on Km for the phospho-ERK-peptide (in words),[6],significantly lower
B12,decrease of kcat/Km (activity) toward phospho-ERK protein,"ERK2-pT202pY204; pH 7.0, 25°C",more than 4 fold
same,decrease of activity toward phospho-ERK peptide,[6],more than 4 fold
B13,effect of mutation on activity toward phospho-ERK protein (in words),ERK2-pT202pY204,no effect
B14,decrease of kcat/Km (activity) toward phospho-ERK protein,"ERK2-pT202pY204; pH 7.0, 25°C",2 fold
same,decrease of activity toward pNPP,"[5]; STEP mutant compared to wild-type STEP, stated as 'all substrates'",2 fold
same,decrease of activity toward phospho-p38 peptide,[7]; stated as 'all substrates',2 fold
same,decrease of activity toward phospho-ERK peptide,[6],2 fold
B15,decrease of kcat/Km (activity) toward phospho-ERK protein,"ERK2-pT202pY204; pH 7.0, 25°C",2 fold
same,effect of mutation on activity toward pNPP (in words),[5],did not affect
same,decrease of activity toward phospho-ERK peptide,[6],2 fold
B16,effect of combined R-to-A mutation on ERK dephosphorylation (in words),ERK2-pT202pY204; compared to single R-to-A mutations of STEP,did not promote a further decrease
